ChEMBL document CHEMBL1828623, “Overcoming hERG activity in the discovery of a series of 4-azetidinyl-1-aryl-cyclohexanes as CCR2 antagonists” (Bioorg Med Chem Lett, 2011)

Tests used:
[1] = target: C-C chemokine receptor type 2 (Homo sapiens, UniProt P41597); assay: Displacement of [125I]-MCP1 from CCR2 in human THP1 cells after 2 hrs by microplate scintillation and luminescence counting; assay type: cell-based, THP-1
Procedure, shortened: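 They were incubated with 0.5 nM ¹²⁵I-MCP-1 and varying test compound concentrations for 2 h at 30 °C. Cold MCP-1 defined nonspecific binding. Buffer-only blanks were subtracted and values compared with vehicle.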

[2] = target: Voltage-gated inwardly rectifying potassium channel KCNH2 (Homo sapiens, UniProt Q12809); assay: Displacement of [3H]astemizole from human ERG expressed in HEK293 cells after 1 hr
Chain of Voltage-gated inwardly rectifying potassium channel KCNH2 (Q12809 whole entry): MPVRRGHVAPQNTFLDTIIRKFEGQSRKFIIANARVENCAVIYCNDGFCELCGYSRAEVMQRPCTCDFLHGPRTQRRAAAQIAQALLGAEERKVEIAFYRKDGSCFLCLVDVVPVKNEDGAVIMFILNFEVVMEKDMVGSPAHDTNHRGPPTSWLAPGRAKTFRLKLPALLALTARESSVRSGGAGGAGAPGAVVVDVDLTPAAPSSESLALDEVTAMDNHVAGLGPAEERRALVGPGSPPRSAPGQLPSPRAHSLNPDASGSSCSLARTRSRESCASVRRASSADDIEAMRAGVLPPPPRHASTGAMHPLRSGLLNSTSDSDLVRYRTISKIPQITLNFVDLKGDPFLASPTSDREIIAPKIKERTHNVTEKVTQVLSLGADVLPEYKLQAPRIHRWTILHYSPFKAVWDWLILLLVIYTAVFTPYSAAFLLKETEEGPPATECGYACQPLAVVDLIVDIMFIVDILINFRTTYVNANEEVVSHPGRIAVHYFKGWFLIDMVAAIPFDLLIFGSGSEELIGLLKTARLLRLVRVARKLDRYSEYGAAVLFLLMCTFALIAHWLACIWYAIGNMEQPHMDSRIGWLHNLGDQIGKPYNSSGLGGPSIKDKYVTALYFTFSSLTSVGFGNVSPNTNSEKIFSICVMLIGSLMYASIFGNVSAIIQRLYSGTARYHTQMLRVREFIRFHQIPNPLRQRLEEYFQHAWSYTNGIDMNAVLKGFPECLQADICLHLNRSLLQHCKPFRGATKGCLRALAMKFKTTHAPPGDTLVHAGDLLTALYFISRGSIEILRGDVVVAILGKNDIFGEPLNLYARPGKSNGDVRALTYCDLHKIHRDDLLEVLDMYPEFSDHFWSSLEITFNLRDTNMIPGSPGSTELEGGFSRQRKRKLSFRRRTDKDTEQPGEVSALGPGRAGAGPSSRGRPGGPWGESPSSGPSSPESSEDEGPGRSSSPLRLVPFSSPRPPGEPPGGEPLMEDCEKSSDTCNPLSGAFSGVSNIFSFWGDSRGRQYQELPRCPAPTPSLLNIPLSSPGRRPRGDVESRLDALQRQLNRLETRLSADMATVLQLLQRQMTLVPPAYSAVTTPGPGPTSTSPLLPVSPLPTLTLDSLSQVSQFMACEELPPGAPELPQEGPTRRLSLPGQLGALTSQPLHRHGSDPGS

Chain of C-C chemokine receptor type 2 (P41597 whole entry): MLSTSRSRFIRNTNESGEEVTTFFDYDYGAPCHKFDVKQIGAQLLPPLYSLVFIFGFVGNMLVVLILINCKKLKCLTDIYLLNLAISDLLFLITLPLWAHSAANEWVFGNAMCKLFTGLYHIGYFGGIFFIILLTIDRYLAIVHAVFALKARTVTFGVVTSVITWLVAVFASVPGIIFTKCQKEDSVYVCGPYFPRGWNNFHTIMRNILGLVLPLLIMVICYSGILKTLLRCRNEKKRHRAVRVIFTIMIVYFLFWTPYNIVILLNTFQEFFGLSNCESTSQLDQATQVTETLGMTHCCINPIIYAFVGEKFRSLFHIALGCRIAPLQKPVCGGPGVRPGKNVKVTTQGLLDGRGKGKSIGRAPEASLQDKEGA

| SMILES | IC50 [1] | IC50 [2] |
| --- | --- | --- |
| N[C@]1(c2ccccc2)CC[C@H](N2CC(NC(=O)CNC(=O)c3cccc(C(F)(F)F)c3)C2)CC1 | 240 nM |  |
| N#Cc1cccc([C@]2(O)CC[C@@H](N3CC(NC(=O)CNC(=O)c4cccc(C(F)(F)F)c4)C3)CC2)c1 | 410 nM |  |
| O=C(CNC(=O)c1ccc(C(F)(F)F)cc1)NC1CN([C@H]2CC[C@H](c3ccc4c(c3)OCO4)CC2)C1 | 1200 nM | 1500 nM |
| O=C(CNC(=O)c1cccc(C(F)(F)F)c1)NC1CN([C@H]2CC[C@](O)(c3ccc(F)cc3)CC2)C1 | 210 nM |  |
| N#C[C@]1(c2ccccc2)CC[C@H](N2CC(NC(=O)CNC(=O)c3cccc(C(F)(F)F)c3)C2)CC1 | > 25000 nM |  |
| O=C(CNC(=O)c1cccc(C(F)(F)F)c1)NC1CN([C@H]2CC[C@](C(=O)O)(c3ccccc3)CC2)C1 | > 25000 nM |  |
| Cc1cccc(C)c1[C@]1(O)CC[C@@H](N2CC(NC(=O)CNC(=O)c3cccc(C(F)(F)F)c3)C2)CC1 | > 25000 nM |  |
| O=C(CNC(=O)c1cccc(C(F)(F)F)c1)NC1CN(C2CCC(c3c[nH]c4ccccc34)CC2)C1 (mixture of isomers) | < 1000 nM | 2400 nM |
| O=C(CNC(=O)c1cccc(C(F)(F)F)c1)NC1CN([C@H]2CC[C@H](c3ccc4c(c3)OCO4)CC2)C1 | 1800 nM |  |
| O=C(CNC(=O)c1cccc(C(F)(F)F)c1)NC1CN(C2CC=C(c3ccc4c(c3)OCO4)CC2)C1 (stereo not drawn) | 1000 nM |  |
| O=C(CNC(=O)c1ccccc1)NC1CN([C@H]2CC[C@H](c3ccc4c(c3)OCO4)CC2)C1 | 390 nM |  |
| O=C(CNC(=O)c1cccc(C(F)(F)F)c1)NC1CN(C2CCN(c3ccc4c(c3)OCO4)CC2)C1 | > 25000 nM |  |
| O=C(CNC(=O)c1cccc(C(F)(F)F)c1)NC1CN([C@H]2CC[C@](CO)(c3ccccc3)CC2)C1 | > 25000 nM |  |

More lines, main results first:

| IC50 [1] | SMILES | IC50 [2] |
| --- | --- | --- |
| 13 nM | O=C(CNC(=O)c1cccc(C(F)(F)F)c1)NC1CN([C@H]2CC[C@H](c3ccc(O)cn3)CC2)C1 |  |
| 25 nM | O=C(CNC(=O)c1cccc(C(F)(F)F)c1)NC1CN([C@H]2CC[C@](O)(c3ccc4c(c3)OCC4)CC2)C1 |  |
| 5 nM | O=C(CNC(=O)c1cccc(C(F)(F)F)c1)NC1CN([C@H]2CC[C@@H](c3ccc4c(c3)OCO4)CC2)C1 |  |
| 70 nM | O=C(CNC(=O)c1cccc(C(F)(F)F)c1)NC1CN([C@H]2CC[C@H](c3ccc(C(=O)O)cc3)CC2)C1 |  |
| 27 nM | O=C(CNC(=O)c1cccc(C(F)(F)F)c1)NC1CN([C@H]2CC[C@H](c3ccc4[nH]cnc4c3)CC2)C1 |  |
| 45 nM | O=C(CNC(=O)c1cccc(C(F)(F)F)c1)NC1CN([C@H]2CC[C@H](c3cccnc3)CC2)C1 |  |
| 25 nM | COc1cc([C@H]2CC[C@H](N3CC(NC(=O)CNC(=O)c4cccc(C(F)(F)F)c4)C3)CC2)ccn1 |  |
| 21 nM | O=C(CNC(=O)c1cccc(C(F)(F)F)c1)NC1CN([C@H]2CC[C@H](c3ccc(O)cc3)CC2)C1 |  |
| 32 nM | COc1cnccc1[C@H]1CC[C@H](N2CC(NC(=O)CNC(=O)c3cccc(C(F)(F)F)c3)C2)CC1 |  |
| 10 nM | COc1ccc([C@H]2CC[C@H](N3CC(NC(=O)CNC(=O)c4cccc(C(F)(F)F)c4)C3)CC2)cc1 |  |
| 20 nM | COc1ccc([C@]2(O)CC[C@@H](N3CC(NC(=O)CNC(=O)c4cccc(C(F)(F)F)c4)C3)CC2)cc1 |  |
| 35 nM | O=C(CNC(=O)c1cccc(C(F)(F)F)c1)NC1CN([C@H]2CC[C@H](c3ccccc3)CC2)C1 |  |
| 190 nM | O=C(CNC(=O)c1cccc(C(F)(F)F)c1)NC1CN([C@H]2CC[C@](O)(c3cccnc3)CC2)C1 |  |
| 61 nM | O=C(CNC(=O)c1cccc(C(F)(F)F)c1)NC1CN([C@H]2CC[C@H](c3ccc(N4CCCC4)cc3)CC2)C1 |  |
| 22 nM | O=C(CNC(=O)c1cccc(C(F)(F)F)c1)NC1CN([C@H]2CC[C@](O)(c3ccc4c(c3)OCO4)CC2)C1 |  |
| 52 nM | O=C(CNC(=O)c1cccc(C(F)(F)F)c1)NC1CN([C@H]2CC[C@H](c3ccncc3O)CC2)C1 |  |
| 85 nM | Nc1ccc([C@H]2CC[C@H](N3CC(NC(=O)CNC(=O)c4cccc(C(F)(F)F)c4)C3)CC2)nc1 |  |
| 7 nM | COc1ccc([C@H]2CC[C@H](N3CC(NC(=O)CNC(=O)c4cccc(C(F)(F)F)c4)C3)CC2)cn1 |  |
